From PubChem BioAssay
MPTP inh: blocks calcium-induced mitochondrial swelling | 1.4% of 360,000 active | inhibition, % at 10 µM | isolated mouse mitochondria, Ca2+ swelling absorbance, 30 min;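 active means inhibition of 50% or more, scaled per plate between neutral and stimulator controls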;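 further: 0% = DMSO wells given calcium and 100% = 1 mM EGTA wells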
aDG glyco act: alpha-DG glycosylation activation; Pro5-aDG cells, alpha-DG glycosylation AlphaScreen (IIH6); 0% Pro5, 100% B10-LARGE cell signal; activation, % at 10 µM; 0.22% of 360,000 active; AID 624168;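 active means activation of at least 8% versus controls, or a plate z-score of at least 8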;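 further: Pro5 are CHO cells carrying HIG-tagged alpha-DG that lacks glycosylation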
V-ATPase pH: yeast V-ATPase proton transport regulation by pHLuorin; S. cerevisiae, pHLuorin cytosolic pH fluorescence; response, % at 10 µM; 0.37% of 350,000 active; in the data active means response mostly above about 7.3%, no sharp cut-off; inactive means mostly below about 5.4%; further: actives read high
ADAM10 inh: inhibitors of human ADAM10. inhibition, % at 7 µM. O14672. AID 720582. recombinant ADAM10, EDANS/DABCYL FRET peptide cleavage, 3 h. 0.62% of 370,000 active;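 active means inhibition above a per-campaign cutoff equal to the mean of compounds falling between control-based bounds plus 3 SD, cut at about 20% in these data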;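 further: 0% = DMSO wells while the 100% control is not disclosed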
ADAM17 inh: inhibitors of human ADAM17. 0.83% of 370,000 active. recombinant ADAM17, EDANS/DABCYL FRET peptide cleavage. inhibition, % at 6.95 µM. P78536;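 active means inhibition above the mean of compounds lying between control limits plus 3 SD, set per campaign, cut at about 8.5% in these data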;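 further: 0% = DMSO-only wells as the low control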
Target sequence (P78536 215-824 limits assumed): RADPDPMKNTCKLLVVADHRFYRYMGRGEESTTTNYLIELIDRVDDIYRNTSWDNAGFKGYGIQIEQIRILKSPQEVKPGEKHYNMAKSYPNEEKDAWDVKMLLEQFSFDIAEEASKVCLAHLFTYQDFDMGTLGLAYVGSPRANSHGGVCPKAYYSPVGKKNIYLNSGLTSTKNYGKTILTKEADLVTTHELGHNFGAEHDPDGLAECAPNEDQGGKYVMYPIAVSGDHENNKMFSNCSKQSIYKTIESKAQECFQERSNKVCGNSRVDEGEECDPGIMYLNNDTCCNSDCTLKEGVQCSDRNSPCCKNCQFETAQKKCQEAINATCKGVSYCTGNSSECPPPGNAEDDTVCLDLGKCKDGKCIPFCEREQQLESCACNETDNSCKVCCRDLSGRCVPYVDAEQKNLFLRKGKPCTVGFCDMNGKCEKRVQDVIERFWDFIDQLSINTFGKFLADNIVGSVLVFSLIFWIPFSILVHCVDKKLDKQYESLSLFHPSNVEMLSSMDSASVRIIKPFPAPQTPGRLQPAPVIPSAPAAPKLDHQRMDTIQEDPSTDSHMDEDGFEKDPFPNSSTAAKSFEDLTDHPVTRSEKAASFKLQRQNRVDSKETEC
Lipid droplet: modulators of hepatic lipid droplet formation; AML12 mouse hepatocytes, oleate lipid droplets, BODIPY imaging; inhibition, % at 6.5 µM; 0.4% of 240,000 active; AID 1656;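 active means lipid droplet intensity inhibited by at least 50%, with more than 500 cells counted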
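Assay system: AML12 hepatocytes (mouse); Probe or stimulus: oleic acid at 100 µM to induce lipid droplet formation; Dosing: compound at 6.5 µM only; Schedule: compound with oleate, overnight; Detection: fluorescence imaging, 20x objective, two fields per well; Measure: % inhibition of lipid droplet signal.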
Rh123 counter: mitochondrial membrane potential, counter-screen | isolated mitochondria, Rhodamine 123 fluorescence | inhibition, % at 10 µM | AID 624504 | 78% of 5,000 active | shares compounds with MPTP inh; in the data active means inhibition above about 22%;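 further: 0% = DMSO vehicle and 100% = positive control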
MPTP abs DR: MPTP inhibition, dose response swelling confirmation; shares compounds with MPTP inh; isolated mitochondria swelling, absorbance; IC50, µM; 58% of 780 active; in the data active means IC50 below about 20 µM
MPTP counter DR: counter-screen for mitochondrial permeability transition pore inhibitors, dose response; isolated mitochondria counterscreen, fluorescence read-out; shares compounds with MPTP inh; IC50, µM; AID 651564; 49% of 780 active; in the data active means IC50 below about 80 µM
The depositor's hits bear a star; i = inactive; / = no result given. Shown are actives, neighbours in structure and some others; about 3.1% of the full set was active somewhere.

SMILES	MPTP inh	aDG glyco act	V-ATPase pH	ADAM10 inh	ADAM17 inh	Lipid droplet	Rh123 counter	others
CSc1nc(N)nc2c1ncn2CC(=O)N1CCN(Cc2c(C)cc(C)cc2C)CC1	86*	1	0	-5	0	/	77*
COC(=O)[C@H](CC(C)C)N(Cc1cn(Cc2ccccc2)nn1)S(=O)(=O)c1ccc(F)cc1Br	/	/	/	5	2	/	/
Cc1nnc(NC(=O)CSc2ncnc3c2cnn3-c2ccccc2C)s1	1	0	1	1	-5	/	/
Cc1occc1-c1nnc(SCC(=O)NCc2ccc(Cl)cc2)n1-c1ccccc1	/	/	/	-6	-2	/	/
COCC(=O)N(C[C@H]1[C@H](c2ccccc2)[C@@H](CO)N1C(=O)NC(C)C)C(C)C	/	/	/	4	0	/	/
COC(=O)[C@]12C[C@H](CC(=O)NCCC(C)C)C(=O)N(Cc3ccc(Cl)cc3Cl)C1=C[C@H](C(C)(C)C)O[C@@H]2C	/	/	/	6	1	/	/
CC1(C)Cc2c(sc(NC(=O)COc3cccc4ccccc34)c2C#N)C(C)(C)N1	0	0	0	11	4	-18	/
O=C(CSc1ccc([N+](=O)[O-])cc1)Nc1cccc(S(=O)(=O)Nc2ccccc2F)c1	87*	4	0	7	1	/	68*
CCCN1CCc2c(sc(NC(=O)c3ccc(S(=O)(=O)N4CCCC4)cc3)c2C(N)=O)C1	0	6	1	-9	5	6	/
Cc1ccc(NS(=O)(=O)c2ccc(OCC(=O)N3CCOCC3)cc2)cc1	-1	0	-1	-2	-1	9	/
COc1ccc(-c2cc(C(=O)NN=Cc3cccn3C)[nH]n2)cc1	/	/	/	-9	-1	/	/
CCc1cc2c(=O)c(-c3cnn(-c4ccccc4)c3)c(C)oc2cc1OCC(=O)Nc1ccc(F)c(F)c1	80*	0	-1	-17	-4	34	-3	MPTP abs DR=>100;MPTP counter DR=>80
CCc1ccccc1NC(=O)Nc1cc(F)ccc1F	58*	1	0	5	-1	-9	88*
COc1ccc2c(CCN3C(=O)c4ccccc4C3=O)c(-c3c(CCN4C(=O)c5ccccc5C4=O)c4ccccc4n3C(=O)OC(C)(C)C)[nH]c2c1	/	/	/	3	-5	/	/
CCCC(=O)NC(NC(=S)Nc1ccc(N=Nc2ccccc2)cc1)C(Cl)(Cl)Cl (stereo unspecified)	103*	2	2	3	5	3	62*
O=C(NNc1ccccc1[N+](=O)[O-])Nc1cccc(Cl)c1	84*	0	-2	9	-3	-4	85*
O=C1c2ccc(Br)cc2C(=O)N1c1ccc(Cc2ccncc2)cc1	102*	0	-2	-10	-2	-4	92*
CCC(C)c1ccccc1NC(=O)c1cc2cccc([N+](=O)[O-])c2[nH]1 (stereo unspecified)	61*	1	3	5	0	-12	66*
CCCC[C@H](C(=O)N(C)c1ccccc1)[C@@H](O)c1ccc2ccccc2c1	/	/	/	7	1	/	/
COc1ccc(NC(=O)c2cc(-c3cc(C)cc(C)c3O)n[nH]2)cc1Cl	95*	1	-3	9	-3	26	63*
O=C(Nc1cccc([N+](=O)[O-])c1)c1ccc(CSc2ccccc2)cc1	78*	0	-2	-1	-2	/	86*
CCc1noc(C)c1C(=O)N1CCN(S(=O)(=O)c2ccc(Cl)cc2)CC1	-2	0	1	-8	-2	/	/
CCC[C@H]1[C@@H](OC(=O)NC2CCC2)CC[C@@]23CCCN2C(=O)CCC[C@@H]13	/	/	/	-4	-6	/	/
CCCCCCCCCCCC1N=C(N)NC(CCCO)=C1C(=O)OC (stereo unspecified)	79*	0	-3	-9	1	/	2
COc1ccc(Cl)cc1N1CCN(CCNC(=O)Nc2ccccc2C)CC1	94*	3	-4	15	4	-4	-7	MPTP abs DR=i;MPTP counter DR=32*
SMILES	MPTP inh	aDG glyco act	V-ATPase pH	ADAM10 inh	ADAM17 inh	Lipid droplet	Rh123 counter	others
O=C(CSc1ccc(-c2ccncc2)nn1)c1ccc(Cl)cc1	4	0	-3	6	2	-3	/
O=C(Nc1nc2c(s1)CCCC2)c1nn(Cc2ccccc2)c(=O)c2ccccc12	59*	0	-3	-3	-1	-13	-5	MPTP abs DR=>100;MPTP counter DR=>80
FC(F)(F)c1ccccc1NC(=S)Nc1cccc(Cl)c1	97*	0	0	7	-1	-3	89*
COc1cccc(NC(=O)Nc2ccc(C(C)(C)C)cc2)c1	79*	1	-3	8	4	3	81*
COc1ccc(CCNS(=O)(=O)c2c(C)n[nH]c2C)cc1	/	/	/	-6	-3	/	/
C=CCc1cccc(/C=N/NC(=O)C(C)Nc2ccc(C)cc2)c1O (stereo unspecified)	80*	0	-3	9	2	-4	62*
Fc1ccc(NC(=S)NCc2ccccc2)cc1	1	0	-2	0	-5	4	/
Cc1c(NC(=O)C2CCCN(S(=O)(=O)c3ccc(C(C)(C)C)cc3)C2)c(=O)n(-c2ccccc2)n1C (stereo unspecified)	/	/	/	-5	0	/	/
O=C(O)CCCCCN1C(=O)/C(=C\c2ccc(-c3ccc(Cl)cc3)o2)SC1=S	88*	0	-1	-1	-3	/	47*
O=C(NCCc1ccccc1)OCc1cn(Cc2ccc(C(F)(F)F)cc2)nn1	/	/	/	1	0	/	/
O=C(Nc1nnc(-c2ccccc2)o1)c1nc2ccccc2s1	63*	0	9	8	2	-7	3	MPTP abs DR=8.4*;MPTP counter DR=78*
O=[N+]([O-])c1cc([N+](=O)[O-])c2cc(-c3cccnc3)[nH]c2c1	52*	0	-8	2	0	/	56*
COc1ccc(C(OCC(O)CNC(C)c2ccccc2)c2ccc(OC)cc2)cc1 (stereo unspecified)	97*	0	-6	0	1	-13	-7	MPTP abs DR=7.5*;MPTP counter DR=>80
S=C(NCc1ccc(Cl)cc1Cl)Nc1ccccc1	95*	0	4	10	5	-7	95*
CCC(=O)N[C@H]1C[C@@H]2O[C@@H](CO)CC[C@@H]2O[C@@H]1CCc1ccc(-c2cccc(OC)c2)cc1	/	/	/	-6	-4	/	/
CC(C)(C)c1ccc(C(=O)NC(=S)Nc2sc3c(c2C#N)CCC3)cc1	35	0	0	-7	-4	-44	/
